ChEMBL document CHEMBL1130838, “N-[4-(1,1'-biphenyl)methyl]-4-(4-thiomorpholinylmethyl) benzenamines as non-oxazolidinone analogues of antimycobacterial U-100480” (1998)
Values after ≈ are worked out from the molar mass of the structure shown.

Key:
[1] = system: Mycobacterium tuberculosis; assay: In vitro minimum inhibitory concentration against Mycobacterium tuberculosis CIP 103471 was determined; assay type: functional
Method in brief: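 Broth microdilution in Middlebrook 7H9 with 10% ADC. DMSO stocks were filter-sterilised (0.2 μm nylon), then serially diluted 2-fold in water. Tubes were incubated at 37°C for 10-15 days alongside a drug-free control. MIC was the lowest concentration with no visible turbidity.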

Mycobacterium marinum = assay: In vitro cytotoxicity against Mycobacterium marinum (CIP 6423) was determined; assay type: functional
Method in brief: (§1)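 Broth microdilution in Middlebrook 7H9. Stocks were made in DMSO and filter-sterilized (0.2 μm), then serially diluted 2-fold in water. Tubes were incubated at 37°C for 10-15 days, with a drug-free control tube in each experiment. MIC (μg/mL) is the lowest concentration giving no visible turbidity.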

Mycobacterium gordonae = assay: In vitro cytotoxicity against Mycobacterium gordonae (CIP 6427) was determined; assay type: functional; method in brief: as §1
Vero = assay: Minimal toxic dose that induced a reduction of 50% of cell growth in Vero cell line […]; assay type: functional, Chlorocebus sabaeus
Method in brief: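 VERO monolayers in Dulbecco's modified MEM with 2% fetal calf serum were seeded at 9'10⁴ cells per well in six-well plates. Compounds, dissolved in DMSO at 10 mg/mL initially, were added after 24 h. Five days later, cells were trypsinised and counted in a Neubauer chamber. MTD50 was the concentration giving 50% growth reduction versus control.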

[2] = system: Mycolicibacterium smegmatis; assay: In vitro cytotoxicity against Mycobacterium smegmatis CIP (103599) was determined; assay type: functional; method in brief: as §1
Mycobacterium avium [3] = assay: In vitro cytotoxicity against Mycobacterium avium (CIP 103317) was determined; assay type: functional
Mycobacterium avium [4] = assay: In vitro cytotoxicity against Mycobacterium avium (CIP 103317) was determined

Row | Compound | MIC [1] [µg/mL] | MIC (Mycobacterium marinum) [µg/mL] | MIC (Mycobacterium gordonae) [µg/mL] | MTD50 (Vero) [µg/mL] | MIC [2] [µg/mL] | MIC (Mycobacterium avium [3]) [µg/mL] | MIC (Mycobacterium avium [4]) [µg/mL]
1 | C[N+](C)(Cc1ccc(-c2ccccc2)cc1)c1ccc(CN2CCSCC2)cc1.[I-] | 8 | 16 | 8 | 16 | > 16 | 16 | 
2 | O=C(Nc1ccc(CN2CCSCC2)cc1)c1ccc(-c2ccccc2)cc1 | > 16 | > 16 | > 16 | 16 | > 16 | > 16 | 
3 | NNC(=O)c1ccncc1 [ISONIAZID] | 0.25 (≈ 1.82 µM) | 16 (≈ 117 µM) | 32 (≈ 233 µM) | 32 | 64 (≈ 467 µM) | 32 (≈ 233 µM) | 
4 | c1ccc(-c2ccc(CNc3ccc(CN4CCSCC4)cc3)cc2)cc1 | 0.5 (≈ 1.33 µM) | 8 (≈ 21.4 µM) | 8 (≈ 21.4 µM) | 8 | > 16 |  | 4 (≈ 10.7 µM)
5 | CN(Cc1ccc(-c2ccccc2)cc1)c1ccc(CN2CCSCC2)cc1 | 0.5 (≈ 1.29 µM) | 8 (≈ 20.6 µM) | > 16 | 8 | > 16 | 4 (≈ 10.3 µM) | 
6 | CN[C@@H]1[C@H](O[C@H]2[C@H](O[C@H]3[C@H](O)[C@@H](O)[C@H](N=C(N)N)[C@@H](O)[C@@H]3N=C(N)N)O[C@@H](C)[C@]2(O)C=O)O[C@@H](CO)[C@H](O)[C@H]1O [STREPTOMYCIN] | 0.5 (≈ 0.86 µM) | 32 (≈ 55 µM) | 16 (≈ 27.5 µM) | >64 | 8 (≈ 13.8 µM) | 4 (≈ 6.88 µM) | 
